Results gathered from unrelated publications.
Lines come from different studies, so protocols differ.
Target: Mitogen-activated protein kinase kinase kinase kinase 4 (MAP4K4, Homo sapiens, UniProt O95819)

| Compound | assay | setting | remaining binding |
| --- | --- | --- | --- |
| c1cnn2ncc(-c3ccnc(N4CCC45COC5)n3)c2c1 | binding | 1 µM | 77% |
| CN(C)c1ncnc(-c2ccc3nc(Nc4cc(CN5CCN(C(=O)CC(F)(F)F)CC5)ccn4)[nH]c3c2)c1Cl | cell-free assay, competition with immobilised ligand | 1 µM | 100% |
| CN(C)c1nccc(-c2cnn3ncccc23)n1 | binding | 1 µM | 87% |
| CNC(=O)[C@@H]1CC[C@@H](n2c(-c3ccc4cnccc4c3)nc3ccc(C(=O)NCc4cccc(C(N)=O)c4)cc32)C1 | binding, competition with immobilised ligand | 1 µM | 100% |
| Nc1ncc2c(n1)-c1c([nH]c3ccc(C#CC4CC4)cc13)CCCC2 | binding, competition with immobilised ligand | 1 µM | 90% |
| CCN1CCN(Cc2ccc(C(=O)Nc3ccc(C)c(Oc4ccc5c(c4)CC(=O)N5)c3)cc2C(F)(F)F)CC1 | binding, competition with immobilised ligand | 1 µM | 88% |
| COc1cnc(Nc2cccc(S(N)(=O)=O)c2)nc1N1CCN(c2ccccc2)C(=O)C1 | binding, competition with immobilised ligand | 1 µM | 100% |
| O=C(c1ccc(Nc2ncc(Cl)c(-c3cc4ccccc4s3)n2)cc1)N1CCC(N2CCCC2)CC1 | binding, competition with immobilised ligand | 1 µM | 34% |
| F[C@@H]1CCN(c2nccc(-c3cnn4ncccc34)n2)C1 | binding | 1 µM | 76% |
| Cc1c(C(=O)O)cc(-c2ccc(C3CCNCC3)cc2)c2ccc(-c3ccc(C(F)(F)F)cc3)cc12 | binding, competition with immobilised ligand | 1 µM | 76% |
| N[C@@H]1CCN(c2nccc(-c3cnn4ncccc34)n2)C1 | binding | 1 µM | 100% |
| O=C(NCCCN1CCOCC1)c1ccc(Nc2ncc(Cl)c(-c3ccc(Cl)s3)n2)cc1 | binding, competition with immobilised ligand | 1 µM | 67% |
| COc1ncc2cc3ccccc3nc2c1C#N | cell-free assay, competition with immobilised ligand | 5 µM | 91% |
| Cc1nccc(COC(=O)N2C[C@@H]3[C@@H](CNC(=O)c4ccc5[nH]nnc5c4)[C@@H]3C2)n1 | cell-free assay, competition with immobilised ligand | 1 µM | 99% |
| CN(CCCC(F)(F)F)c1nccc(-c2cnn3ncccc23)n1 | binding | 1 µM | 100% |
| O=C1CCc2cc(Nc3cc(OC4CCOCC4)c([N+](=O)[O-])cc3Cl)ccc2N1 | cell-free assay, competition with immobilised ligand | 1 µM | 100% |
| CN(c1nccc(-c2cnn3ncccc23)n1)C1CC1 | binding | 1 µM | 13% |
| O=C(NCCCC1CCCCC1)c1ccc(CNC(=O)c2cnn(-c3ccccc3)c2C(F)(F)F)cc1 | cell-free assay, competition with immobilised ligand | 0.1 µM | 81% |
| O=C(c1ccc(Nc2nccc(-c3cc4ccccc4s3)n2)cc1)N1CCC(N2CCCC2)CC1 | binding, competition with immobilised ligand | 1 µM | 40% |
| CCc1ccccc1C(=O)Nc1n[nH]c2c(C)c(F)c(C3C(C#N)=C(C)N(C)C(C)=C3C#N)cc12 | cell-free assay, competition with immobilised ligand | 1 µM | 100% |
| O=C(Nc1c[nH]nc1C(=O)NC1CCNCC1)c1cc(F)cc(F)c1 | binding, competition with immobilised ligand | 1 µM | 100% |
